In ChEMBL document CHEMBL1671761, “Preclinical characterization of BI 201335, a C-terminal carboxylic acid inhibitor of the hepatitis C virus NS3-NS4A protease” (Antimicrob Agents Chemother, 2010):

Assays:
[1] = target: Caspase-1 (Homo sapiens) (UniProt P29466); experiment: Inhibition of human caspase-1 at 10 uM
[2] = target: Calpain-1 catalytic subunit (Homo sapiens) (UniProt P07384); experiment: Inhibition of human calpain-1 at 10 uM
[3] = target: Histamine H2 receptor (Homo sapiens) (UniProt P25021); experiment: Inhibition of human H2 receptor at 10 uM
Chain of Histamine H2 receptor (Homo sapiens) (P25021 whole entry): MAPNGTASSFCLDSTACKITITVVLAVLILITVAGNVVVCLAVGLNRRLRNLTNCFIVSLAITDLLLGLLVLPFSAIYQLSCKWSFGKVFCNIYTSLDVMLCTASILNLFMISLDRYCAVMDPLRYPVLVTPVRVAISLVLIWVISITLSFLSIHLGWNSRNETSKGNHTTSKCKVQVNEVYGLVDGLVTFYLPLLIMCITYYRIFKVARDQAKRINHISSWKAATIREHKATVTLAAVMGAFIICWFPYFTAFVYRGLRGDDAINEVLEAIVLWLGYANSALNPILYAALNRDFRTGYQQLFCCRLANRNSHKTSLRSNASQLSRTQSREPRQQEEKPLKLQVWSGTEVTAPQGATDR

[4] = species on record: Rattus norvegicus; experiment: Inhibition of rat mAChR at 10 uM
[5] = target: Alpha-1A adrenergic receptor (Rattus norvegicus) (UniProt P43140); experiment: Inhibition of rat adrenergic receptor Alpha-1at 10 uM
[6] = target: Matrix metalloproteinase-14 (Homo sapiens) (UniProt P50281); experiment: Inhibition of human MMP-14 at 10 uM
[7] = target: Stromelysin-1 (Homo sapiens) (UniProt P08254); experiment: Inhibition of human MMP-3 at 10 uM
Chain of Stromelysin-1 (Homo sapiens) (P08254 100-477 limits assumed): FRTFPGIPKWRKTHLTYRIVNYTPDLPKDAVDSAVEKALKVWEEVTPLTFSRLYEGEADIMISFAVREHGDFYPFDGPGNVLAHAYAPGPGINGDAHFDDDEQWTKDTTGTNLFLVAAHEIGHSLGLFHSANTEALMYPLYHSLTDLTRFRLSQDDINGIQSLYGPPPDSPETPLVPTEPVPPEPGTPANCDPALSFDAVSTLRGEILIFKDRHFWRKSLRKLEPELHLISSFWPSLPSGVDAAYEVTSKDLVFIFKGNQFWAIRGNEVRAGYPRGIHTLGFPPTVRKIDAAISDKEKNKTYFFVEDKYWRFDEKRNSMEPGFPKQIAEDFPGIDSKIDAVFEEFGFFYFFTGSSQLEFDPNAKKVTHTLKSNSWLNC

[8] = species on record: Homo sapiens; experiment: Inhibition of human tryptase at 10 uM
[9] = Mean retention time in dog at 5 mg/kg, po; type: ADME, organism-based, Canis lupus familiaris; design: dose 5 mg/kg, route oral; conditions: in vivo
In short: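 Fasted male beagle dogs (9.8-13.8 kg) given a single oral dose in 0.5% Methocel/0.3% Tween 80. Plasma taken by solid-phase extraction and measured by LC-MS/MS at m/z 869.3 (LOQ 50 nM). Noncompartmental analysis. Mean ± SE for three males.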

[10] = target: Glutamate receptor ionotropic, delta-1 (Rattus norvegicus) (UniProt Q62640); experiment: Inhibition of rat glutamate receptor at 10 uM
Chain of Glutamate receptor ionotropic, delta-1 (Rattus norvegicus) (Q62640 whole entry): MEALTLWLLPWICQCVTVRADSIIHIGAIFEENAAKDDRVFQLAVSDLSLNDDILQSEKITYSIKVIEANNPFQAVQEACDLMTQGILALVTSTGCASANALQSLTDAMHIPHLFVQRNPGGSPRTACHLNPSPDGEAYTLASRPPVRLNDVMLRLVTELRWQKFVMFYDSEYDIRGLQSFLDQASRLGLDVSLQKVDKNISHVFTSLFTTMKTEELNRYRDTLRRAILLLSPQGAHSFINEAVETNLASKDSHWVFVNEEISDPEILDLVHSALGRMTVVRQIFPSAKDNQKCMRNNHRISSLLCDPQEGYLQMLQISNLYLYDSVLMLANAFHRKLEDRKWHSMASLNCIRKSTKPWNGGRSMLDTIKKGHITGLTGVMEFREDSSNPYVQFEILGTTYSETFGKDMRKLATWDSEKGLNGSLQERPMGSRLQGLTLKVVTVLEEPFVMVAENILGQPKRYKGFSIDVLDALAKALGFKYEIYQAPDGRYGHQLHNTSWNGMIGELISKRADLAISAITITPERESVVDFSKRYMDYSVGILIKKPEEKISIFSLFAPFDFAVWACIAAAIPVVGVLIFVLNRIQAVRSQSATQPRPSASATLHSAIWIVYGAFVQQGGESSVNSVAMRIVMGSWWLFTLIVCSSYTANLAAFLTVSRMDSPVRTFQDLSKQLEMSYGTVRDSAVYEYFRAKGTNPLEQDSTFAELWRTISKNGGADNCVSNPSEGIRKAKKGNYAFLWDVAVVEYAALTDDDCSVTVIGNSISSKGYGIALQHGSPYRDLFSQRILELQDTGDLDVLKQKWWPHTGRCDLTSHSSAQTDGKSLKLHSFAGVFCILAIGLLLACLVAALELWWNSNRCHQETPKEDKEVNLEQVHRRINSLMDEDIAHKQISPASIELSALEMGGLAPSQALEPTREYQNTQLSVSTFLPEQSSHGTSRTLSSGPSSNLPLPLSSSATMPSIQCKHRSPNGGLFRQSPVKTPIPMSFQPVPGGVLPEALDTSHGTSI

[11] = target: Alpha-2A adrenergic receptor (Rattus norvegicus) (UniProt P22909); experiment: Inhibition of rat adrenergic receptor Alpha-2 at 10 uM
Chain of Alpha-2A adrenergic receptor (Rattus norvegicus) (P22909 whole entry): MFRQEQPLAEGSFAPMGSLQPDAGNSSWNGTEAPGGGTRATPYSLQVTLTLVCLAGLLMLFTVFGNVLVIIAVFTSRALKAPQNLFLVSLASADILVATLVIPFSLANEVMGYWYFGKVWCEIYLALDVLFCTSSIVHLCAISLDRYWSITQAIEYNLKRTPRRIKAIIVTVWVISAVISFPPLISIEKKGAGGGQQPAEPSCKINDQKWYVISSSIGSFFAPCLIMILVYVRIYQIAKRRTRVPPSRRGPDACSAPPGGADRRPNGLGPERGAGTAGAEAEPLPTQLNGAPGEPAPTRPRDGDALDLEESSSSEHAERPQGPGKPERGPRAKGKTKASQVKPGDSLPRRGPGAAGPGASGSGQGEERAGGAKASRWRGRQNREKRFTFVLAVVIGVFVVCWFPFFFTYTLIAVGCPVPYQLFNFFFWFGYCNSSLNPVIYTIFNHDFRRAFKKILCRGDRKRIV

[12] = target: Caspase-10 (Homo sapiens) (UniProt Q92851); experiment: Inhibition of human recombinant caspase-10 expressed in Escherichia coli at 10 uM by fluorimetry
[13] = target: 5-hydroxytryptamine receptor 6 (Homo sapiens) (UniProt P50406); experiment: Inhibition of human 5-HT6 receptor at 10 uM
[14] = target: D(1A) dopamine receptor (Homo sapiens) (UniProt P21728); experiment: Inhibition of human dopamine receptor 1 at 10 uM
Chain of D(1A) dopamine receptor (Homo sapiens) (P21728 whole entry): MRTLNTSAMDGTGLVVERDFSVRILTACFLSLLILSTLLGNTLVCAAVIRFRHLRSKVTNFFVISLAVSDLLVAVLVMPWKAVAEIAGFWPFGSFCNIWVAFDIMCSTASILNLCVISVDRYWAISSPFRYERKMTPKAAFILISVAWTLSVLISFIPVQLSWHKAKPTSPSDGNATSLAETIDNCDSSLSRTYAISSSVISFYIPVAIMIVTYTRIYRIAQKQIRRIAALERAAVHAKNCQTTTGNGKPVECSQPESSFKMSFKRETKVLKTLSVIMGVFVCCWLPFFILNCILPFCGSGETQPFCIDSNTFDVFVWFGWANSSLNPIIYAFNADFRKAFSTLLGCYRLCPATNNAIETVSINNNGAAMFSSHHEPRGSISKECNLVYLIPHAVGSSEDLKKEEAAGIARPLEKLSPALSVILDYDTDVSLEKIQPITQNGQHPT

[15] = Mean retention time in monkey at 5 mg/kg, po; type: ADME, organism-based, Macaca mulatta; design: dose 5 mg/kg, route oral; conditions: rhesus monkey, in vivo
In short: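 Fasted male rhesus monkeys (3.0-4.8 kg) given a single oral dose in 0.5% Methocel/0.3% Tween 80. Plasma taken by solid-phase extraction and measured by LC-MS/MS at m/z 869.3 (LOQ 10 nM). Noncompartmental analysis. Mean ± SE for three males.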

[16] = species on record: Rattus norvegicus; experiment: Inhibition of rat potassium channel-V at 10 uM
[17] = test system: Hepatitis C virus; experiment: Inhibition of HCV 1b NS3/4A protease; design: species or system Hepatitis C virus subtype 1b; conditions: read-out: Ki(app)
In short: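 Full-length NS3 coexpressed with the 54-residue NS4A, 0.5 nM (2.5 nM for genotype 1a). Substrate was 5 μM anthranilyl-DDIVPAbu[C(O)-O]AMY(3-NO2)TW-OH in 50 mM Tris pH 8.0, 0.25 M citrate, 0.01% dodecylmaltoside, 1 mM TCEP, 5% DMSO. Run at 23°C for 60-70 min, stopped with MES pH 5.8, read by product fluorescence. IC50 converted to apparent Ki via IC50=Ki(1+[S]/Km). Mean ± SD, ≥3 experiments.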

[18] = target: Tissue-type plasminogen activator (Homo sapiens) (UniProt P00750); experiment: Inhibition of human tPA at 10 uM
Chain of Tissue-type plasminogen activator (Homo sapiens) (P00750 36-562 limits assumed): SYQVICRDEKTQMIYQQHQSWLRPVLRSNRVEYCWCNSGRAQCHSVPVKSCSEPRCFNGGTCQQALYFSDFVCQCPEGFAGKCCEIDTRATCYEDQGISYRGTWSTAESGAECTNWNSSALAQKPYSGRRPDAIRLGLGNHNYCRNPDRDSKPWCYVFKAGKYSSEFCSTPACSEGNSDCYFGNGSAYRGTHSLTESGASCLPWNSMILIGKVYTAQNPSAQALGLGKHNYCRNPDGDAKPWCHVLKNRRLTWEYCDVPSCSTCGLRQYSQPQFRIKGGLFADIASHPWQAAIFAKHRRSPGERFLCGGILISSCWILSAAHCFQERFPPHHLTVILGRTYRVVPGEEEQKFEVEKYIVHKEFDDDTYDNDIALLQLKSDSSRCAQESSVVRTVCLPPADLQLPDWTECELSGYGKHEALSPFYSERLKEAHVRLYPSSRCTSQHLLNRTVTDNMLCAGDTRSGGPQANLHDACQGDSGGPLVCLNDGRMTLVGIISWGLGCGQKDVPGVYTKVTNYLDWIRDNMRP

[19] = target: Histamine H3 receptor (Homo sapiens) (UniProt Q9Y5N1); experiment: Inhibition of human H3 receptor at 10 uM
Chain of Histamine H3 receptor (Homo sapiens) (Q9Y5N1 whole entry, looked up): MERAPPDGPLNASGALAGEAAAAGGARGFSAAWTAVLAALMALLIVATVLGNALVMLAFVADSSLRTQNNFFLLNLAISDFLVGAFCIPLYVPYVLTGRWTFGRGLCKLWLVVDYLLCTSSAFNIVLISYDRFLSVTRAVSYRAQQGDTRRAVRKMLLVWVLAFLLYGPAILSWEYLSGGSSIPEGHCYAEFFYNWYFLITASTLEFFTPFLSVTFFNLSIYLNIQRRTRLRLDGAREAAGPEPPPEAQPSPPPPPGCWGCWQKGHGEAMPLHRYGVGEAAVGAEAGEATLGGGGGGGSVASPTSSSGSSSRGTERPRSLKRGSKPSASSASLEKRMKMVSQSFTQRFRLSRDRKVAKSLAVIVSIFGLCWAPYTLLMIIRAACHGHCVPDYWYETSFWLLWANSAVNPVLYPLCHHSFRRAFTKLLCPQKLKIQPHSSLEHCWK

[20] = target: Caspase-7 (Homo sapiens) (UniProt P55210); experiment: Inhibition of human caspase-7 at 10 uM
Chain of Caspase-7 (Homo sapiens) (P55210 24-198 limits assumed): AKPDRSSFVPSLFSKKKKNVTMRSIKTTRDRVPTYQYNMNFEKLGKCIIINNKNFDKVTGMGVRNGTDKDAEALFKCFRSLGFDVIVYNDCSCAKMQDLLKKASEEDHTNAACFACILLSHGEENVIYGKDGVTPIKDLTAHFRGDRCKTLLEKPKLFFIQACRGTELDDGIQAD
Chain of Caspase-7 (Homo sapiens) (P55210 207-303 limits assumed): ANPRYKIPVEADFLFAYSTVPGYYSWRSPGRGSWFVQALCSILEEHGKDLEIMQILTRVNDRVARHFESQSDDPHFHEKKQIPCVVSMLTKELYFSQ

[21] = target: 5-hydroxytryptamine receptor 7 (Homo sapiens) (UniProt P34969); experiment: Inhibition of human 5-HT7 receptor at 10 uM
[22] = target: Beta-secretase 1 (Homo sapiens) (UniProt P56817); experiment: Inhibition of human recombinant BACE-1 at 10 uM
[23] = AUC (0 to infinity) in monkey at 5 mg/kg, po; type: ADME, organism-based, Macaca mulatta; design: time infinity, dose 5 mg/kg, route oral; conditions: rhesus monkey, plasma
In short: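 Single oral dose of 5 mg/kg in 0.5% Methocel with 0.3% Tween 80 (10 ml/kg) to fasted male animals: Sprague-Dawley rats (275-300 g, overnight fast with 10% dextrose water), rhesus monkeys, beagle dogs. Rat blood from cannulated carotid at 0-8 h, pooled from 3 rats per time point; monkey/dog n=3. Plasma solid-phase extracted, LC-MS/MS at m/z 869.3; noncompartmental analysis.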

Chain of Caspase-1 (Homo sapiens) (P29466 120-297 limits assumed): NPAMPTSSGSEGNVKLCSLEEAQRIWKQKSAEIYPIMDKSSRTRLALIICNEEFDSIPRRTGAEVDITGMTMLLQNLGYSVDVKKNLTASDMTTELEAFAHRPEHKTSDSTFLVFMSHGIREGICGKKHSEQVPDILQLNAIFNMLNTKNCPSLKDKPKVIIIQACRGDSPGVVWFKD
Chain of Caspase-1 (Homo sapiens) (P29466 317-404 limits assumed): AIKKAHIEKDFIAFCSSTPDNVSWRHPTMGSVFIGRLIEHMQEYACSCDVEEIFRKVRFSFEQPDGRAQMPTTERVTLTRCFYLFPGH
Chain of Calpain-1 catalytic subunit (Homo sapiens) (P07384 whole entry): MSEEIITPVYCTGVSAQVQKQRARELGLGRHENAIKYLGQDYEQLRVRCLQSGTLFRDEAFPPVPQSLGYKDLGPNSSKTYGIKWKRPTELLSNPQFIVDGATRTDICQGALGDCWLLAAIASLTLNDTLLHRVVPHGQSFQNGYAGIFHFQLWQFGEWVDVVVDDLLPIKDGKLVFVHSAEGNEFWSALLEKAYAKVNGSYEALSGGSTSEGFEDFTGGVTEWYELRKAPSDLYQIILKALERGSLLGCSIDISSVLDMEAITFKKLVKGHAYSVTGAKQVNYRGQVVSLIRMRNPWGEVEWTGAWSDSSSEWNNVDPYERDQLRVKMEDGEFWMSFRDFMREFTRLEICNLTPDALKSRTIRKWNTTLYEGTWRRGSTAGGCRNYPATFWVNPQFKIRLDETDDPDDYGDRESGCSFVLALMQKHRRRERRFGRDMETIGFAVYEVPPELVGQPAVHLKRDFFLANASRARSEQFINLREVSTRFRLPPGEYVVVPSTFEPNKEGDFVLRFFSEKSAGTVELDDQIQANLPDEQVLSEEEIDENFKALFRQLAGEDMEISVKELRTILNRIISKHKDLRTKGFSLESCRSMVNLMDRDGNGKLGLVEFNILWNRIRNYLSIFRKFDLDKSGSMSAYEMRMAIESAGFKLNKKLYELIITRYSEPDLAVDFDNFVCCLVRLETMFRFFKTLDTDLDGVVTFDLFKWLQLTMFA

C=C[C@@H]1C[C@]1(NC(=O)[C@@H]1C[C@@H](Oc2cc(-c3csc(NC(=O)C(C)C)n3)nc3c(Br)c(OC)ccc23)CN1C(=O)[C@@H](NC(=O)OC1CCCC1)C(C)(C)C)C(=O)O
inhibition [1]: 13%
inhibition [2]: 18%
inhibition [3]: 21%
inhibition [4]: 5%
inhibition [5]: 4%
inhibition [6]: 3%
inhibition [7]: 11%
inhibition [8]: 5%
MRT [9]: 3.7 h
inhibition [10]: 38%
inhibition [11]: 18%
inhibition [12]: 12%
inhibition [13]: 22%
inhibition [14]: 14%
MRT [15]: 2.6 h
inhibition [16]: 7%
Ki [17]: 2.8 nM
inhibition [18]: 2%
inhibition [19]: 5%
inhibition [20]: 28%
inhibition [21]: 3%
inhibition [22]: 74%
AUC(0-inf) [23]: 8.3 µM·h
